# Measurements published in ChEMBL document CHEMBL1123867, “Anticonvulsant O-alkyl sulfamates. 2,3:4,5-Bis-O-(1-methylethylidene)-beta-D-fructopyranose sulfamate and related compounds” (1987).
# The source made the active and inactive calls. The calls are words filed in the database; no cut-off is given here.
# Experiments:
# Mus musculus [1] = test: Anticonvulsant activity by using a standard maximal electroshock test (MES) in mice, by intraperitoneal administration of the compound; type: functional; details: ip
# Method in brief: (§1)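 Supramaximal electroshock: 50-mA current (60 Hz, 0.20 s) via corneal electrodes induced hind-limb tonic extension; inhibition of this component scored as activity. Mice dosed ip and/or po in aqueous solution or suspension (ca. 0.1% Tween 80, distilled water). Tested at 30, 60, 120 and 240 min (sometimes 45 min); ten mice per time point.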
# Mus musculus [2] = test: Anticonvulsant activity following p.o. administration by standard maximal electroshock test in mice.; type: functional; details: po; method in brief: as §1
# Mus musculus [3] = test: Percentage block of the hind-limb tonic-extensor seizure was determined after application of an electric shock to mice for 60 min followed by 200 mg/kg intraperitoneal dose; type: functional
# Method in brief: (§2)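 Mouse MES test: supramaximal seizure from a 50-mA current (60 Hz, 0.20-s) through corneal electrodes. […] Ten mice per time point. Compound given in aqueous solution or in suspension in ca. 0.1% Tween 80 and distilled water. Free food and water except during testing.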
# Mus musculus [4] = test: Percentage block of the hind-limb tonic-extensor seizure was determined after application of an electric shock to mice for 60 min followed by 400 mg/kg peroral dose; type: functional; details: route oral; method in brief: as §2
# Mus musculus [5] = test: Percentage block of the hind-limb tonic-extensor seizure was determined after application of an electric shock to mice for 120 min followed by 200 mg/kg intraperitoneal dose; type: functional; method in brief: as §1
# Mus musculus [6] = test: Percentage block of the hind-limb tonic-extensor seizure was determined after application of an electric shock to mice for 120 min followed by 400 mg/kg peroral dose; type: functional; details: route oral; method in brief: as §1
# Mus musculus [7] = test: Percentage block of the hind-limb tonic-extensor seizure was determined after application of an electric shock to mice for 30 min followed by 200 mg/kg intraperitoneal dose; type: functional; method in brief: as §1
# Mus musculus [8] = test: Percentage block of the hind-limb tonic-extensor seizure was determined after application of an electric shock to mice for 30 min followed by 400 mg/kg peroral dose; type: functional; details: route oral; method in brief: as §1
# Mus musculus [9] = test: Percentage block of the hind-limb tonic-extensor seizure was determined after application of an electric shock to mice for 240 min followed by 200 mg/kg intraperitoneal dose; type: functional; method in brief: as §1
# Mus musculus [10] = test: Percentage block of the hind-limb tonic-extensor seizure was determined after application of an electric shock to mice for 240 min followed by 400 mg/kg peroral dose; type: functional; details: route oral; method in brief: as §1
# Mus musculus [11] = test: Anticonvulsant activity by using a standard maximal electroshock test (MES) in mice, by 100 mg/kg intraperitoneal administration of the compound; I =inactive; type: functional, organism-based; parameters: dose 100 mg/kg; method in brief: as §1
# Mus musculus [12] = test: Anticonvulsant activity by using a standard maximal electroshock test (MES) in mice, by 100 mg/kg intraperitoneal administration; i= Inactive; type: functional, organism-based; parameters: dose 100 mg/kg; method in brief: as §1
# Mus musculus [13] = test: Anticonvulsant activity by using a standard maximal electroshock test (MES) in mice, by 200 mg/kg intraperitoneal administration of the compound; I=inactive, 0-10% block; type: functional, organism-based; parameters: dose 200 mg/kg; method in brief: as §1
# Mus musculus [14] = test: Anticonvulsant activity by using a standard maximal electroshock test (MES) in mice, by 400 mg/kg peroral administration of the compound; I=inactive, 0-10% block; type: functional, organism-based; parameters: dose 400 mg/kg; method in brief: as §1
# Mus musculus [15] = test: Anticonvulsant activity by using a standard maximal electroshock test (MES) in mice, by 100 mg/kg intraperitoneal administration of the compound; I=inactive, 0-10% block; type: functional, organism-based; parameters: dose 100 mg/kg; method in brief: as §1
# Mus musculus [16] = test: Percentage block of the hind-limb tonic-extensor seizure was determined after application of an electric shock to mice for 60 min followed by 100 mg/kg intraperitoneal dose; type: functional; method in brief: as §1
# Mus musculus [17] = test: Percentage block of the hind-limb tonic-extensor seizure was determined after application of an electric shock to mice for 120 min followed by 100 mg/kg intraperitoneal dose; type: functional; method in brief: as §1
# Mus musculus [18] = test: Percentage block of the hind-limb tonic-extensor seizure was determined after application of an electric shock to mice for 120 min followed by 200 mg/kg peroral dose; type: functional; details: route oral; method in brief: as §1
# Mus musculus [19] = test: Percentage block of the hind-limb tonic-extensor seizure was determined after application of an electric shock to mice for 30 min followed by 100 mg/kg intraperitoneal dose; type: functional; method in brief: as §1
# Mus musculus [20] = test: Percentage block of the hind-limb tonic-extensor seizure was determined after application of an electric shock to mice for 30 min followed by 200 mg/kg peroral dose; type: functional; details: route oral; method in brief: as §1
# Mus musculus [21] = test: Percentage block of the hind-limb tonic-extensor seizure was determined after application of an electric shock to mice for 240 min followed by 100 mg/kg intraperitoneal dose; type: functional; method in brief: as §1
# Mus musculus [22] = test: Percentage block of the hind-limb tonic-extensor seizure was determined after application of an electric shock to mice for 240 min followed by 200 mg/kg peroral dose; type: functional; details: route oral; method in brief: as §1
# Mus musculus [23] = test: Percentage block of the hind-limb tonic-extensor seizure was determined after application of an electric shock to mice for 60 min followed by 200 mg/kg peroral dose; type: functional; details: route oral; method in brief: as §2
# Mus musculus [24] = test: Percentage block of the hind-limb tonic-extensor seizure was determined after application of an electric shock to mice for 30 min followed by 50 mg/kg intraperitoneal dose; type: functional; method in brief: as §1
# Mus musculus [25] = test: Percentage block of the hind-limb tonic-extensor seizure was determined after application of an electric shock to mice for 60 min followed by 50 mg/kg intraperitoneal dose; type: functional; method in brief: as §2
# Mus musculus [26] = test: Percentage block of the hind-limb tonic-extensor seizure was determined after application of an electric shock to mice for 120 min followed by 100 mg/kg peroral dose; type: functional; details: route oral; method in brief: as §1
# Mus musculus [27] = test: Percentage block of the hind-limb tonic-extensor seizure was determined after application of an electric shock to mice for 30 min followed by 100 mg/kg peroral dose; type: functional; details: route oral; method in brief: as §1
# Mus musculus [28] = test: Percentage block of the hind-limb tonic-extensor seizure was determined after application of an electric shock to mice for 120 min followed by 50 mg/kg intraperitoneal dose; type: functional; method in brief: as §1
# Mus musculus [29] = test: Percentage block of the hind-limb tonic-extensor seizure was determined after application of an electric shock to mice for 240 min followed by 100 mg/kg peroral dose; type: functional; details: route oral; method in brief: as §1
# Mus musculus [30] = test: Percentage block of the hind-limb tonic-extensor seizure was determined after application of an electric shock to mice for 240 min followed by 50 mg/kg intraperitoneal dose; type: functional; method in brief: as §1
# Mus musculus [31] = test: Percentage block of the hind-limb tonic-extensor seizure was determined after application of an electric shock to mice for 60 min followed by 100 mg/kg peroral dose; type: functional; details: route oral; method in brief: as §2
# Mus musculus [32] = test: Anticonvulsant activity by using a standard maximal electroshock test (MES) in mice, by 200 mg/kg peroral administration of the compound; I=inactive, 0-10% block; type: functional, organism-based; parameters: dose 200 mg/kg; method in brief: as §1
Compound,ED50 (Mus musculus [1]) [mg/kg],ED50 (Mus musculus [2]) [mg/kg],Block (Mus musculus [16]) [%],Block (Mus musculus [17]) [%],Block (Mus musculus [18]) [%],Block (Mus musculus [19]) [%],Block (Mus musculus [20]) [%],Block (Mus musculus [21]) [%],Block (Mus musculus [22]) [%],Block (Mus musculus [23]) [%],also measured
CC1(C)O[C@@H]2[C@H](O1)[C@H]1OC(C)(C)OC1O[C@@H]2COS(N)(=O)=O (some centres not stated),175,> 200,,,,,,,,,Block (Mus musculus [3]): 40%; Block (Mus musculus [4]): 80%; Block (Mus musculus [5]): 50%; Block (Mus musculus [6]): 90%; Block (Mus musculus [7]): 20%; Block (Mus musculus [8]): 50%; Block (Mus musculus [9]): 30%; Block (Mus musculus [10]): 80%
CC1(COS(N)(=O)=O)CCCCC1,270,~400,,,,,,,,,Block (Mus musculus [3]): 30%; Block (Mus musculus [4]): 40%; Block (Mus musculus [5]): 20%; Block (Mus musculus [6]): 80%; Block (Mus musculus [7]): 30%; Block (Mus musculus [8]): 50%; Block (Mus musculus [9]): 20%; Block (Mus musculus [10]): 30%
CC1(C)OC2C(OS(N)(=O)=O)C3(COC(C)(C)O3)OC[C@H]2O1 (some centres not stated),,,,,,,,,,,ED50 (Mus musculus [11]): inactive
CC1(C)OC2C3OC(C)(C)O[C@]3(CO)OC[C@H]2O1 (some centres not stated),,,,,,,,,,,ED50 (Mus musculus [12]): inactive; ED50 (Mus musculus [13]): inactive; ED50 (Mus musculus [14]): inactive; Block (Mus musculus [3]): 0%; Block (Mus musculus [4]): 0%; Block (Mus musculus [5]): 0%; Block (Mus musculus [6]): 0%; Block (Mus musculus [7]): 0%; Block (Mus musculus [8]): 0%; Block (Mus musculus [9]): 0%; Block (Mus musculus [10]): 0%
CC1(C)OC2C3OC4(CCCCC4)O[C@@H]3CO[C@@]2(COS(N)(=O)=O)O1 (some centres not stated),,> 400,0,0,20,0,10,0,20,0,ED50 (Mus musculus [15]): inactive
NS(=O)(=O)OCC(c1ccccc1)c1ccccc1,,147,0,0,80,0,80,0,100,70,ED50 (Mus musculus [15]): inactive
NS(=O)(=O)OCC1CCc2ccccc2C1 (configuration not stated),56,82,,,,,,,,,Block (Mus musculus [24]): 30%; Block (Mus musculus [25]): 50%; Block (Mus musculus [26]): 80%; Block (Mus musculus [27]): 80%; Block (Mus musculus [28]): 0%; Block (Mus musculus [29]): 30%; Block (Mus musculus [30]): 0%; Block (Mus musculus [31]): 80%
CC1(C)OC2C3OC(C)(C)O[C@]3(COS(=O)(=O)Nc3ccccc3)OC[C@H]2O1 (some centres not stated),,,0,0,0,0,0,0,0,0,ED50 (Mus musculus [15]): inactive; ED50 (Mus musculus [32]): inactive
CC1(C)O[C@@H]2CO[C@@]3(COS(=O)(=O)N=[N+]=[N-])OC(C)(C)OC3[C@@H]2O1 (some centres not stated),> 100,~200,40,50,70,20,30,30,100,50,
CC1(C)OC[C@@H]2O[C@@]3(COS(N)(=O)=O)OC(C)(C)OC3[C@@H]2O1 (some centres not stated),100,150,50,20,70,30,70,0,50,80,
CC1(C)OCC(COS(N)(=O)=O)O1 (configuration not stated),~100,~75,70,90,100,50,70,70,100,90,
